Experimental data reported in BindingDB's records for doi:10.1021/jm00077a013 (Takeda Chemical Industries, 1994).

Biological target: T1, Endothelin-1 receptor (Sus scrofa, UniProt Q29010)
T1 sequence (Q29010 whole entry): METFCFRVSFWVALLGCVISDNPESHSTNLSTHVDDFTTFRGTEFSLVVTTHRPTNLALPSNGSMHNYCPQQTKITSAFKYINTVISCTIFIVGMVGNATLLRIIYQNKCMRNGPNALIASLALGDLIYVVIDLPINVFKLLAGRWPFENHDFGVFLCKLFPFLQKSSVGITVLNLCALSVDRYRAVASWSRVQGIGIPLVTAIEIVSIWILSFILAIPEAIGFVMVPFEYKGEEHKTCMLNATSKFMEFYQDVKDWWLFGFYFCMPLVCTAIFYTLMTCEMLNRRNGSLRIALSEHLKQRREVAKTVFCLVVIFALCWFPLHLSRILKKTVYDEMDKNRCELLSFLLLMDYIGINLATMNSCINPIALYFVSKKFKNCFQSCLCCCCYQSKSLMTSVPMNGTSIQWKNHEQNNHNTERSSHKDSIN
Assay: Tested for the competitive binding versus [125I]- ET-1 determined in porcine cardiac ventricular membrane for Endothelin A receptor
Summary of the method: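 Membranes (porcine cardiac ventricle at 12 μg/mL for ETA; bovine cerebrum at 150 μg/mL for ETB) in pH 7.2 Tris/EGTA/Mg acetate/0.1% BSA buffer with protease inhibitors. Incubated with 100 pM [125I]ET-1 and varied compound for 1 h at 25 °C, then filtered and counted by gamma counter. IC50 given as mean ± SEM of ≥3 determinations.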

## CC[C@H](C)[C@H](NC(=O)[C@H](CC1CCCCC1)NC(=O)[C@@H](NC(=O)[C@H](CC(C)C)NC(=O)[C@H](Cc1c[nH]cn1)NC(=O)[C@@H]1CSSC[C@H](N)C(=O)N[C@@H](CO)C(=O)N[C@H]2CSSC[C@H](NC(=O)[C@H](CCC(=O)O)NC(=O)[C@H](CCCCN)NC(=O)[C@H](CC(=O)O)NC(=O)[C@H](CCSC)NC(=O)[C@H](CC(C)C)NC(=O)[C@H](CO)NC(=O)[C@H](CO)NC2=O)C(=O)N[C@@H](C(C)C)C(=O)N[C@@H](Cc2ccc(O)cc2)C(=O)N[C@@H](Cc2ccccc2)C(=O)N1)[C@@H](C)O)C(=O)N[C@@H](Cc1c[nH]c2ccccc12)C(=O)O
  IC50: 0.7 nM
